In ChEMBL document CHEMBL1157636, “Novel C-aryl glucoside SGLT2 inhibitors as potential antidiabetic agents: 1,3,4-Thiadiazolylmethylphenyl glucoside congeners” (Bioorg Med Chem, 2010):

How the values were obtained:
[1] = target: T1, Sodium/glucose cotransporter 2 (Homo sapiens, UniProt P31639); assay: Inhibition of human recombinant SGLT2 expressed in CHO cells by liquid scintillation counting; format: cell-based
T1 sequence (P31639 whole entry): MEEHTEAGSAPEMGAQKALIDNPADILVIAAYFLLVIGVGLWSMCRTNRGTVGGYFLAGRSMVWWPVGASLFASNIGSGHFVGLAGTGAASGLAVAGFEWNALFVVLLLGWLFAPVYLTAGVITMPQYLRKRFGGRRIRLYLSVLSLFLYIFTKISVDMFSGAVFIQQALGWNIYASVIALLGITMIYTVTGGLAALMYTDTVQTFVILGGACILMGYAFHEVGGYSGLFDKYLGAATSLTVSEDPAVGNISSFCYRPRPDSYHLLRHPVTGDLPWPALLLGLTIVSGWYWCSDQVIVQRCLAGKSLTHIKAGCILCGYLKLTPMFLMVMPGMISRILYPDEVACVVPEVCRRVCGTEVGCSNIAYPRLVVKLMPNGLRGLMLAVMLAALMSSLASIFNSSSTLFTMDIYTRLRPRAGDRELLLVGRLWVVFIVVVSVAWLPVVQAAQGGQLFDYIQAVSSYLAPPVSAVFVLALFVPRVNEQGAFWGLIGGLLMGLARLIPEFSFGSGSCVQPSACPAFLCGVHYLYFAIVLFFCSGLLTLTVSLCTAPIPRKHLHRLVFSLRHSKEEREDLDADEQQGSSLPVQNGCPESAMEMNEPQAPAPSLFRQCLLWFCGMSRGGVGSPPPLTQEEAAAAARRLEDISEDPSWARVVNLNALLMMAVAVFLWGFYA
In short: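 hSGLT2 cloned from human kidney cDNA; stable clones selected by G418 resistance. Preincubated 10 min at 37 °C in sodium-free choline buffer pH 7.4. Then 2 h at 37 °C in Na⁺ uptake buffer with 1 mM unlabeled AMG plus ¹⁴C-AMG and inhibitor or DMSO. Washed, radioactivity counted; IC50 by nonlinear regression.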

[2] = Cmax in Sprague-Dawley rat at 5 mg/kg, po; format: ADME, organism-based; design: dose 5 mg/kg, route oral; details: in vivo
[3] = tested on: Rattus norvegicus; assay: Effect on urinary glucose excretion in normal fasted Sprague-Dawley rat at 10 mg/kg, po subsequently co-treated with glucose measured up to 24 hrs relative to untreated control; format: ADME, organism-based, Urine; design: dose 10 mg/kg, route oral; details: in vivo
In short: (§1)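 Overnight-fasted male SD rats placed in metabolism cages for 24 h baseline urine, then randomized and given single oral drug or vehicle followed by oral 50% aqueous glucose (2 g/kg). Urine collected 24 h, re-fed 1 h after glucose challenge. Urine volume measured and glucose determined enzymatically. Values normalized per 200 g body weight; means ± S.E.M., ANOVA with Dunnett's test.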

[4] = tested on: Rattus norvegicus; assay: Effect on urine volume in normal fasted Sprague-Dawley rat at 10 mg/kg, po subsequently co-treated with glucose measured up to 24 hrs relative to untreated control; format: ADME, organism-based; design: dose 10 mg/kg, route oral; details: in vivo; in short: as §1
[5] = tested on: Mus musculus; assay: Antidiabetic activity in db/db mouse assessed as reduction in blood glucose level at 10 mg/kg, po after 4 hrs relative to untreated control; format: functional; design: scale not given: the % may be the effect or the level left
In short: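 Diabetic db/db mice (n = 4 per group), randomized by weight and given single oral dose of vehicle or drug. Reduction versus vehicle controls at 4 h; means ± S.E.M., one-way ANOVA with Dunnett's test.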

[6] = Tmax in Sprague-Dawley rat at 5 mg/kg, po; format: ADME, organism-based; design: dose 5 mg/kg, route oral; details: in vivo
[7] = Elimination half life in Sprague-Dawley rat at 5 mg/kg, po; format: ADME, organism-based; design: dose 5 mg/kg, route oral; details: in vivo, read-out: beta t1/2 (converted)
[8] = Oral bioavailability in Sprague-Dawley rat at 5 mg/kg; format: ADME, organism-based; details: in vivo
[9] = tested on: Rattus norvegicus; assay: Effect on urinary glucose excretion in normal fasted Sprague-Dawley rat at 10 mg/kg, po subsequently co-treated with glucose measured up to 24 hrs relative to untreated control; details: in vivo

IC50 [1] [µM]	SMILES	other results
> 10	CCc1noc(C)c1-c1nnc(Cc2cc([C@@H]3O[C@H](CO)[C@@H](O)[C@H](O)[C@H]3O)ccc2Cl)s1	–
> 10	CC(C)(c1ccc(Cl)cc1)c1nnc(Cc2cc(C3O[C@H](CO)[C@@H](O)[C@H](O)[C@H]3O)ccc2Cl)s1 (some centres not stated)	–
> 10	Cc1noc(C)c1-c1nnc(Cc2cc([C@@H]3O[C@H](CO)[C@@H](O)[C@H](O)[C@H]3O)ccc2Cl)s1	–
0.00625	COc1ccc(Cc2ccccc2O[C@@H]2O[C@H](CO)[C@@H](O)[C@H](O)[C@H]2O)cc1 [SERGLIFLOZIN A]	–
–	OC[C@H]1O[C@@H](c2ccc(Cl)c(Cc3nnc(-c4ccco4)s3)c2)[C@H](O)[C@@H](O)[C@@H]1O	Cmax [2]: 50 ng/mL; fold change (FC) [3]: 100; fold change (FC) [4]: 1.4; Activity [5]: 72.8%; Tmax [6]: 19.8 min; half-life [7]: 51.6 min; bioavailability [8]: 7.7%; fold change (FC) [9]: 100
6.91	CCCc1nnc(Cc2cccc([C@@H]3O[C@H](CO)[C@@H](O)[C@H](O)[C@H]3O)c2)s1	–
3.28	Cn1nc(-c2nnc(Cc3cc([C@@H]4O[C@H](CO)[C@@H](O)[C@H](O)[C@H]4O)ccc3Cl)s2)c2ccccc21	–
2.39	OC[C@H]1OC(c2ccc(Cl)c(Cc3nnc(Cc4ccc(Cl)cc4)s3)c2)[C@H](O)[C@@H](O)[C@@H]1O (some centres not stated)	–
> 10	CC(C)(C)c1nnc(Cc2cccc(C3O[C@H](CO)[C@@H](O)[C@H](O)[C@H]3O)c2)s1 (some centres not stated)	–
0.0726	OC[C@H]1O[C@@H](c2ccc(Cl)c(Cc3nnc(-c4csc(-c5ccncc5)n4)s3)c2)[C@H](O)[C@@H](O)[C@@H]1O	–
